Test results from ChEMBL document CHEMBL1141075, “4-Oxo-4,7-dihydrothieno[2,3-b]pyridines as non-nucleoside inhibitors of human cytomegalovirus and related herpesvirus polymerases” (J Med Chem, 2005).
pIC50: −log10 of the molar value.

Experiments:
[1] = tested on: Vero; assay: Antiviral activity against herpes simplex virus type 1 KOS (WT) plaque forming unit grown on African green monkey kidney Vero cells upon incubation for 1 hour at 37 degrees C with compound dissolved in DMSO; conditions: Chlorocebus sabaeus
[2] = tested on: Vero; assay: Antiviral activity against herpes simplex virus type 1 KOS (AraAr13) plaque forming unit grown on Human foreskin fibroblast cells upon incubation for 1 hour at 37 degrees C with compound dissolved in DMSO; assay type: functional, cell-based; conditions: Chlorocebus sabaeus
Procedure, shortened: (§1)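 Plaque reduction: about 50 PFU added per well of a 24-well dish of the appropriate cells, 1 h at 37 °C, then the inoculum was replaced by drug-containing DMEM with 10% FBS and 0.8% carboxymethyl cellulose. DMSO stocks were 200-fold. Plates were held at 37 °C until plaques formed. Plaques were counted microscopically or after crystal violet stain. Percent inhibition was taken against the uninhibited control, with IC50 by linear regression.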

[3] = tested on: HFF; assay: Antiviral activity against human cytomegalovirus Ad169 (WT) plaque forming unit grown on Human foreskin fibroblast cells upon incubation for 1 hour at 37 degrees C with compound dissolved in DMSO; assay type: functional, cell-based, Human betaherpesvirus 5
Procedure, shortened: as §1

[4] = tested on: Vero; assay: Antiviral activity against herpes simplex virus type 2 (WT) plaque forming unit grown on Human foreskin fibroblast cells upon incubation for 1 hour at 37 degrees C with compound dissolved in DMSO; assay type: functional, cell-based; conditions: Chlorocebus sabaeus
Procedure, shortened: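 Plaque reduction: about 50 PFU per well onto the appropriate cell monolayer, adsorbed 1 h at 37 °C. Inoculum was then replaced with DMEM containing 10% FBS, 0.8% carboxymethyl cellulose and diluted compound from 200-fold DMSO stocks. Plates were held at 37 °C until plaques formed, which were counted microscopically or after crystal violet staining. IC50 came from linear regression of % inhibition versus untreated control, as the mean of two determinations.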

[5] = tested on: Vero; assay: Antiviral activity against herpes simplex virus type 1 KOS (V823A) plaque forming unit grown on Human foreskin fibroblast cells upon incubation for 1 hour at 37 degrees C with compound dissolved in DMSO; assay type: functional, cell-based; conditions: Chlorocebus sabaeus
Procedure, shortened: as §1

[6] = tested on: HFF; assay: Antiviral activity against human cytomegalovirus Ad169 (V823A) plaque forming unit grown on Human foreskin fibroblast cells upon incubation for 1 hour at 37 degrees C with compound dissolved in DMSO; assay type: functional, cell-based, Human betaherpesvirus 5
Procedure, shortened: as §1

[7] = tested on: Vero; assay: Antiviral activity against herpes simplex virus type 1 Patton (WT) plaque forming unit grown on Human foreskin fibroblast cells upon incubation for 1 hour at 37 degrees C with compound dissolved in DMSO; assay type: functional, cell-based; conditions: Chlorocebus sabaeus
Procedure, shortened: as §1

[8] = tested on: Vero; assay: Antiviral activity against herpes simplex virus type 1 KOS (PAAr5) plaque forming unit grown on African green monkey kidney Vero cells upon incubation for 1 hour at 37 degrees C with compound dissolved in DMSO; conditions: Chlorocebus sabaeus

Cn1cc(C(=O)NCc2ccc(Cl)cc2)c(=O)c2cc(CN3CCOCC3)sc21
pIC50 [1]: 5.25
pIC50 [2]: 5.68
pIC50 [3]: 5.82
pIC50 [4]: 6.10
pIC50 [5]: < 4.30
pIC50 [6]: 5.21
pIC50 [7]: 5.27
pIC50 [8]: 6.10
